Legend:
Assay type in all cases: functional
[1] = test system: MDA-MB-468; assay: Growth inhibition of human MDA-MB-468 cells assessed as cell growth at 10 uM after 48 hrs by sulforhodamine B assay; conditions: MDA-MB-468, 48 h, read-out: Activity
[2] = test system: T47D; assay: Growth inhibition of human T47D cells assessed as cell growth at 10 uM after 48 hrs by sulforhodamine B assay; conditions: read-out: Activity
Method in brief: (§1)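 Single-dose NCI screen. Tumor lines were cultured in medium with 5% fetal calf serum and 2 mM L-glutamine, preincubated 24 h, then given compound in DMSO. After 48 h continuous exposure, cell growth was estimated by sulforhodamine B protein assay.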

[3] = test system: OVCAR-8; assay: Growth inhibition of human OVCAR8 cells assessed as cell growth at 10 uM after 48 hrs by sulforhodamine B assay; conditions: OVCAR-8, 48 h, read-out: Activity
[4] = test system: UACC-257; assay: Growth inhibition of human UACC257 cells assessed as cell growth at 10 uM after 48 hrs by sulforhodamine B assay; conditions: UACC-257, 48 h, read-out: Activity; method in brief: as §1
[5] = test system: SK-MEL-5; assay: Growth inhibition of human SK-MEL-5 cells assessed as cell growth at 10 uM after 48 hrs by sulforhodamine B assay; conditions: SK-MEL-5, 48 h, read-out: Activity
[6] = test system: SK-MEL-28; assay: Growth inhibition of human SK-MEL-28 cells assessed as cell growth at 10 uM after 48 hrs by sulforhodamine B assay; conditions: SK-MEL-28, 48 h, read-out: Activity
[7] = test system: MDA-MB-435; assay: Growth inhibition of human MDA-MB-435 cells assessed as cell growth at 10 uM after 48 hrs by sulforhodamine B assay; conditions: MDA-MB-435, 48 h, read-out: Activity
[8] = test system: LOX IMVI; assay: Growth inhibition of human LOXIMVI cells assessed as cell growth at 10 uM after 48 hrs by sulforhodamine B assay; conditions: read-out: Activity
[9] = test system: SW-620; assay: Growth inhibition of human SW620 cells assessed as cell growth at 10 uM after 48 hrs by sulforhodamine B assay; conditions: SW-620, 48 h, read-out: Activity; method in brief: as §1
[10] = test system: COLO 205; assay: Growth inhibition of human COLO205 cells assessed as cell growth at 10 uM after 48 hrs by sulforhodamine B assay; conditions: COLO 205, 48 h, read-out: Activity
[11] = test system: NCI-H522; assay: Growth inhibition of human NCI-H522 cells assessed as cell growth at 10 uM after 48 hrs by sulforhodamine B assay; conditions: NCI-H522, 48 h, read-out: Activity
[12] = test system: NCI-H226; assay: Growth inhibition of human NCI-H226 cells assessed as cell growth at 10 uM after 48 hrs by sulforhodamine B assay; conditions: NCI-H226, 48 h, read-out: Activity
[13] = test system: HOP-92; assay: Growth inhibition of human HOP92 cells assessed as cell growth at 10 uM after 48 hrs by sulforhodamine B assay; conditions: HOP-92, 48 h, read-out: Activity
[14] = test system: HL-60(TB); assay: Growth inhibition of human HL-60(TB) cells assessed as cell growth at 10 uM after 48 hrs by sulforhodamine B assay; conditions: HL-60, 48 h, read-out: Activity
[15] = test system: T47D; assay: Growth inhibition of human T47D cells after 48 hrs by sulforhodamine B assay
Method in brief: (§2)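 NCI 60-line panel. Cells were grown in medium with 5% fetal calf serum and 2 mM L-glutamine and preincubated 24 h in plates. Compound in DMSO was added at 10^-4 to 10^-8 M (five 10-fold levels), with continuous exposure for 48 h. Growth was read by SRB protein staining. GI50 is the concentration giving 50% reduction in net protein increase versus control cells.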

[16] = Growth inhibition of human Hs 578T cells after 48 hrs by sulforhodamine B assay
Method in brief: (§3)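 NCI 60-cell-line panel grown in RPMI-type medium with 5% fetal calf serum and 2 mM L-glutamine. Cells preincubated 24 h, then exposed continuously for 48 h to compound in DMSO at 10^-4 to 10^-8 M (five 10-fold levels). Growth read by SRB protein stain. GI50 is the concentration giving a 50% reduction in net protein increase relative to control cells.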

[17] = test system: ACHN; assay: Growth inhibition of human ACHN cells after 48 hrs by sulforhodamine B assay; method in brief: as §3
[18] = test system: OVCAR-8; assay: Growth inhibition of human OVCAR8 cells after 48 hrs by sulforhodamine B assay; conditions: OVCAR-8, 48 h
Method in brief: (§4)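 NCI 60-cell-line panel. Cells were grown in medium with 5% fetal calf serum and 2 mM L-glutamine, then preincubated 24 h in plates. Compounds were added from DMSO at five 10-fold concentrations from 100 to 0.01 µM and left on cells continuously for 48 h. Cell growth was read by sulforhodamine B protein stain. GI50 is the concentration that halves net protein increase relative to control cells.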

[19] = test system: OVCAR-4; assay: Growth inhibition of human OVCAR4 cells after 48 hrs by sulforhodamine B assay; conditions: OVCAR-4, 48 h; method in brief: as §4
[20] = test system: UACC-257; assay: Growth inhibition of human UACC257 cells after 48 hrs by sulforhodamine B assay; conditions: UACC-257, 48 h; method in brief: as §2
[21] = test system: M14; assay: Growth inhibition of human M14 cells after 48 hrs by sulforhodamine B assay; conditions: M14, 48 h; for CC50: read-out: LC50 (the source's name); method in brief: as §3
[22] = test system: U-251; assay: Growth inhibition of human U251 cells after 48 hrs by sulforhodamine B assay; conditions: U-251, 48 h; for CC50: read-out: LC50 (the source's name); method in brief: as §2
[23] = test system: SF-268; assay: Growth inhibition of human SF268 cells after 48 hrs by sulforhodamine B assay; conditions: SF-268, 48 h; for CC50: read-out: LC50 (the source's name); method in brief: as §4
[24] = Growth inhibition of human HCC2998 cells after 48 hrs by sulforhodamine B assay; conditions: HCC 2998, 48 h; for CC50: read-out: LC50 (the source's name); method in brief: as §3
[25] = test system: NCI-H460; assay: Growth inhibition of human NCI-H460 cells after 48 hrs by sulforhodamine B assay; conditions: NCI-H460, 48 h; for CC50: read-out: LC50 (the source's name); method in brief: as §4
[26] = test system: RPMI-8226; assay: Growth inhibition of human RPMI8226 cells after 48 hrs by sulforhodamine B assay; conditions: RPMI-8226, 48 h; for CC50: read-out: LC50 (the source's name); method in brief: as §4
[27] = test system: HL-60(TB); assay: Growth inhibition of human HL-60(TB) cells after 48 hrs by sulforhodamine B assay; conditions: HL-60, 48 h; for CC50: read-out: LC50 (the source's name)
Method in brief: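 Part of the NCI 60-cell-line panel. Cells were grown in 1640 medium with 5% fetal calf serum and 2 mM L-glutamine, then preincubated 24 h before compound was added. Compounds in DMSO were tested at five concentrations (100, 10, 1, 0.1, 0.01 µM) with 48 h continuous exposure. Read-out was SRB protein staining; GI50 is the concentration halving the net protein increase versus control.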

Cc1cc(O)ccc1C1=NN(c2ccc(S(C)(=O)=O)cc2)C(=O)CC1
growth at 10 µM [1]: 103% | growth at 10 µM [2]: 84.8% | growth at 10 µM [3]: 92.3% | growth at 10 µM [4]: 93% | growth at 10 µM [5]: 68.3% | growth at 10 µM [6]: 81.2% | growth at 10 µM [7]: -8.25% | growth at 10 µM [8]: 67.5% | growth at 10 µM [9]: 46.6% | growth at 10 µM [10]: 65.8% | growth at 10 µM [11]: 2.39% | growth at 10 µM [12]: 93.3% | growth at 10 µM [13]: 92.8% | growth at 10 µM [14]: 52.6% | GI50 [15]: 20.2 µM | LC50 [15]: > 100 µM | TGI [15]: > 100 µM | GI50 [16]: 4.15 µM | LC50 (concentration giving 50% net cell kill) [16]: > 100 µM | TGI [16]: > 100 µM | GI50 [17]: 37.8 µM | LC50 (concentration killing 50% of starting cells) [17]: > 100 µM | TGI [17]: > 100 µM | GI50 [18]: 12.3 µM | LC50 [18]: > 100 µM | TGI [18]: > 100 µM | GI50 [19]: 76.9 µM | LC50 [19]: > 100 µM | TGI [19]: > 100 µM | GI50 [20]: 5.65 µM | LC50 (concentration killing 50% of cells) [20]: > 100 µM | TGI [20]: > 100 µM | GI50 [21]: 3.85 µM | TGI [21]: > 100 µM | CC50 [21]: > 100 µM | GI50 [22]: 4.3 µM | TGI [22]: > 100 µM | CC50 [22]: > 100 µM | GI50 [23]: 40 µM | TGI [23]: > 100 µM | CC50 [23]: > 100 µM | GI50 [24]: 46.7 µM | TGI [24]: > 100 µM | CC50 [24]: > 100 µM | GI50 [25]: 3.87 µM | TGI [25]: > 100 µM | CC50 [25]: > 100 µM | GI50 [26]: 25.6 µM | TGI [26]: > 100 µM | CC50 [26]: > 100 µM | GI50 [27]: 3.52 µM | TGI [27]: 48.4 µM | CC50 [27]: > 100 µM

CCc1ccc(C2=NN(c3ccc(S(C)(=O)=O)cc3)C(=O)CC2)cc1
growth at 10 µM [1]: 50.7% | growth at 10 µM [2]: 41.4% | growth at 10 µM [3]: 39.1% | growth at 10 µM [4]: 59.1% | growth at 10 µM [5]: 10.7% | growth at 10 µM [6]: 50.7% | growth at 10 µM [7]: -24.3% | growth at 10 µM [8]: 35% | growth at 10 µM [9]: 12.4% | growth at 10 µM [10]: 22.5% | growth at 10 µM [11]: -1.27% | growth at 10 µM [12]: 69.1% | growth at 10 µM [13]: 68.6% | growth at 10 µM [14]: 6.73% | GI50 [15]: 4.4 µM | LC50 [15]: > 100 µM | TGI [15]: 93.3 µM | GI50 [16]: 0.83 µM | LC50 (concentration giving 50% net cell kill) [16]: > 100 µM | TGI [16]: 6.89 µM | GI50 [17]: 8.59 µM | LC50 (concentration killing 50% of starting cells) [17]: > 100 µM | TGI [17]: > 100 µM | GI50 [18]: 3.25 µM | LC50 [18]: > 100 µM | TGI [18]: > 100 µM | GI50 [19]: 0.01 µM | LC50 [19]: > 100 µM | TGI [19]: > 100 µM | GI50 [20]: 3.3 µM | LC50 (concentration killing 50% of cells) [20]: > 100 µM | TGI [20]: 61.5 µM | GI50 [21]: 0.63 µM | TGI [21]: > 100 µM | CC50 [21]: > 100 µM | GI50 [22]: 1.91 µM | TGI [22]: > 100 µM | CC50 [22]: > 100 µM | GI50 [23]: 6.99 µM | TGI [23]: > 100 µM | CC50 [23]: > 100 µM | GI50 [24]: 5.27 µM | TGI [24]: 53.4 µM | CC50 [24]: > 100 µM | GI50 [25]: 0.82 µM | TGI [25]: 36.9 µM | CC50 [25]: > 100 µM | GI50 [26]: 0.42 µM | TGI [26]: > 100 µM | CC50 [26]: > 100 µM | GI50 [27]: 1.2 µM | TGI [27]: 6.35 µM | CC50 [27]: > 100 µM
